# Only some compounds are listed: those with a hit (about 3.8% of all), similar ones and a draw of the others.
# KCNK9 block = blocks the human KCNK9 two-pore domain potassium channel. Q9NPC2. HEK293 KCNK9, FluxOR thallium flux fluorescence; hits give low values. hit rate 1.2% among 310,000. AID 488922. B-score at 10 µM;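 active = ratio B-score over 3 SD below the library mean, with starting fluorescence within 5 SD of its mean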;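 also: negative B-score means less thallium flux so channel inhibition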
# KCNQ1 act = potentiators or activators of human KCNQ1 potassium channel; P51787; CHO-K1 KCNQ1, thallium flux FluxOR fluorescence; hits give high values; B-score at 10 µM; hit rate 0.35% among 310,000; AID 2648;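 active = fluorescence ratio B-score, a plate-corrected score, at least three library SD, with initial intensity B-score within 5 SD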
#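 Test system: CHO-K1 cells stably expressing KCNQ1 / Medium: assay buffer / Also added: depolarizing K+/Tl+ stimulus, K2SO4 and Tl2SO4 each 12.5 mM in 5x stock / Incubation: 90 min dye loading and 20 min compound exposure, both at room temperature / Signal: thallium influx via FluxOR fluorescence, kinetic imaging / Evaluation: B score of baseline-normalized fluorescence ratio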
# Kir21 inh = blocks the mouse Kir2.1 inward-rectifier potassium channel. HEK293-Kir2.1, FluxOR thallium flux fluorescence; hits give low values. hit rate 0.85% among 310,000. B-score at 10 µM;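 active = fluorescence ratio B-score at or below minus 3 SD of library scores, with starting-brightness B-score within 2 SD, cut at about -4.2 in these data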;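 also: channel flux triggered by added potassium and thallium sulfate stimulus; B-score of peak minus minimum fluorescence over baseline after thallium stimulus; more negative B-score means stronger Kir2.1 block with less thallium influx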
# KCNQ1 block = human KCNQ1 channel inhibition. P51787. CHO-K1 KCNQ1, FluxOR thallium flux fluorescence; hits give high values. B-score at 10 µM. hit rate 1.3% among 310,000;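 active = compounds whose thallium flux B-score, printed positive for inhibition, exceeds three library SD while starting fluorescence stays within three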;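 also: channel opened by potassium depolarization with thallium stimulus after 20 min compound exposure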
# KCNK3 inh = human KCNK3 channel inhibition, primary screen. AID 602410. B-score at 10 µM. CHO-KCNK3 thallium flux, FluxOR fluorescence; hits give low values. hit rate 0.84% among 340,000;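 active = B-score under library mean minus 4 SD, starting fluorescence ratio at most library mean plus 5 SD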;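 also: more negative B-score means stronger inhibition of thallium flux through KCNK3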
# hERG protect = hERG (human) protection from proarrhythmic block. Q12809. CHO-hERG, FluxOR thallium flux, dofetilide IC70 present. activation (rescue from dofetilide block), less the hit threshold, % at 10 µM. hit rate 0.51% among 310,000;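 active = activation above the mean of controls blocked by dofetilide plus 5 SD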;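 also: thallium influx through hERG after potassium depolarization seen as dye fluorescence rise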
# Hits are given with their value; i = inactive; nt = no result shown.
SMILES,KCNK9 block,KCNQ1 act,Kir21 inh,KCNQ1 block,KCNK3 inh,hERG protect
Cc1cc(C)n(-c2c(C)[nH]c3ccccc23)n1,i,i,-4.2,i,i,i
CC(C)c1ccc2c(c1)C(N1CCNCC1)Cc1ccc(F)cc1S2 (centres undefined),i,i,-5.2,i,i,i
O=C(NCCN1CCOCC1)c1ccc2c(c1)N(Cc1cccc(F)c1)C(=O)c1ccccc1S2,i,i,i,i,i,i
C=C(C(=O)c1ccccc1)C(C)C(=C)C(=O)c1ccccc1,i,i,-4.4,i,i,i
Cn1c(SCC(=O)Nc2ccc(N3CCOCC3)cc2)nnc1-c1ccccc1F,i,i,i,i,i,i
Oc1c(N=NC(=S)Nc2ccccc2F)c2ccccc2n1Cc1ccc(F)cc1,i,15,i,i,i,55
COc1ccccc1CN1CC(C(=O)NCc2nccn2C)CCC1=O (centres undefined),i,i,i,i,i,i
COc1cc(N)c2ncccc2c1Br,nt,nt,nt,nt,i,nt
COCc1c(C(=O)Nc2cccc(S(=O)(=O)N3CCCCC3)c2)oc2ccccc12,nt,nt,nt,nt,-9.3,nt
COc1ccc(C(c2c(NC(=O)c3ccco3)sc(C)c2C)N2CCOCC2)cc1OC (centres undefined),nt,nt,nt,nt,-9.7,nt
Cc1nn2c(c1-c1ccc(Cl)cc1)N=C(c1ccco1)CC2c1ccccc1 (centres undefined),-6.68,i,i,7,i,i
CCSc1nnc(-c2ccc(Cl)cc2)c2ccccc12,i,i,i,i,i,i
CCOc1ccc(NC(=O)CN(C)S(=O)(=O)c2cccc3cccnc23)cc1,i,i,i,i,i,i
O=C(c1nc2ccccn2c1CNCCOc1cccnc1)N1CCOCC1,i,i,i,i,i,i
Cc1nc(-c2ccc(Br)cc2)ccc1C(=O)O,i,i,i,i,i,i
Cc1nc(SCc2nc3ccc(C(=O)c4ccccc4)cc3[nH]2)c2oc3ccccc3c2n1,nt,nt,nt,nt,i,nt
CCOC(=O)c1sc2ncnc(NCc3ccco3)c2c1C,i,37,i,i,i,16
Oc1c(N=NC(=S)Nc2ccccc2F)c2ccccc2n1Cc1ccc(Cl)cc1,i,8,i,i,i,25
CC[C@@](C)(NS(=O)(=O)OCC(Cl)(Cl)Cl)c1ccccc1,i,i,-5.1,i,i,i
CN(C(=O)CSc1ncnc2scc(-c3ccccc3)c12)C1CCS(=O)(=O)C1 (centres undefined),i,i,i,i,i,i
O=C1CC(Cc2ccc(Br)cc2)C(=O)N1c1ccccc1 (centres undefined),i,i,i,i,i,i
COc1cc(NC(=O)c2ccccc2F)ccc1NC(=O)c1cc2ccccc2o1,i,i,i,i,i,i
Cc1cc(C)c(C#N)c(SCC(=O)Nc2c(C)n(C)n(-c3ccccc3)c2=O)n1,nt,nt,nt,nt,i,nt
O=C(/C=C/c1ccc(Br)cc1)N1CCN(c2cccc(C(F)(F)F)c2)CC1,i,i,i,7,i,i
COc1ccc(N2CCN(CC(=O)Nc3ccc(C)cc3)CC2)cc1,i,i,i,i,i,i
SMILES,KCNK9 block,KCNQ1 act,Kir21 inh,KCNQ1 block,KCNK3 inh,hERG protect
Cc1sc2nc(SCc3ccccc3)n(Cc3ccco3)c(=O)c2c1C,i,i,i,i,i,i
CC1=C(SCc2ccccc2)C(=O)c2ccccc2C1=O,nt,nt,nt,nt,i,nt
Fc1ccc(OCc2nc(-c3ccc(Br)o3)no2)c(F)c1,i,i,i,i,i,i
COc1ccccc1CN(C)C(=O)c1cnc(C)cn1,i,i,i,i,i,i
O=c1c(S(=O)(=O)c2ccc(Cl)cc2)cn(Cc2ccccc2F)c2ccc(F)cc12,i,i,i,i,i,i
CCOC(=O)/C(=C/C=C1\Sc2cc(C)c(C)cc2N1CC)C(C)=O,i,i,i,13,i,i
CN1CCN(CC(=O)N2c3ccccc3C(C)(c3ccccc3)CC2(C)C)CC1 (centres undefined),i,i,-6.19,i,i,i
COc1ccccc1OCC#CCNC1CCCCC1C (centres undefined),i,i,-5.5,i,i,i
COc1ccc(NC(=O)c2cc(-c3ccccn3)nc3ccccc23)cc1S(=O)(=O)N(C)C,nt,nt,nt,nt,i,nt
O=[N+]([O-])c1ccccc1OCC(O)CN1CCN(CC(O)COc2ccccc2[N+](=O)[O-])CC1 (centres undefined),i,i,i,11,i,i
COc1ccccc1NC(=O)c1ccccc1NS(C)(=O)=O,i,i,i,i,i,i
CCCCN(CCCC)c1nc2ccccc2nc1C(C#N)C(=O)NCCCOC (centres undefined),i,i,i,15,i,i
Cc1[nH]n(-c2ccccc2)c(=O)c1N=Nc1ccccc1,i,i,i,i,i,i
O=C(CSc1nnc(NC(=O)C2CC2)s1)NCc1ccc(F)cc1,i,i,i,i,i,i
Cn1cccc1/C=N/NC(=O)C12CC3CC(CC(C3)C1)C2,i,i,i,i,i,i
CCOc1ccc(C2/C(=C(\O)c3ccc4c(c3)OCCO4)C(=O)C(=O)N2CCCn2ccnc2)cc1OC (centres undefined),i,i,i,i,i,i
COc1ccc(NC(=O)NCCCCc2ccccc2)c(OC)c1,i,i,i,i,i,4.6
Cn1c(=O)cc(C(=O)N/N=C/c2ccc(F)cc2)[nH]c1=O,i,i,i,i,i,i
CC1CC(C)CN(CCOCCSc2ccc(Cl)cc2)C1 (centres undefined),i,i,-4.5,i,i,i
O=C(CN1CCC(C(O)(c2ccccc2)c2ccccc2)CC1)Nc1ccccc1,i,i,-4.8,i,i,i
O=C(O)c1ccc(CN2C(=O)c3cccc4c([N+](=O)[O-])ccc(c34)C2=O)cc1,i,i,i,10,i,i
O=C(CCN1Cc2ccccc2C1)c1ccc2c(c1)OCCO2,i,8,i,i,i,i
O=C(COC(=O)c1ccc(O)cc1)Nc1cccc(S(=O)(=O)N2CCCCC2)c1,i,i,i,i,i,i
O=C(C1=C[C@H](C2CCCCC2)C[C@H](OCc2ccc(CO)cc2)O1)N1CCN(Cc2ccc3c(c2)OCO3)CC1,i,i,i,i,i,i
Cc1cccc(N2C(=S)N=C(Nc3c(C)cccc3C)C23CCOC(C)(C)C3)c1 (centres undefined),i,i,i,i,i,i
SMILES,KCNK9 block,KCNQ1 act,Kir21 inh,KCNQ1 block,KCNK3 inh,hERG protect
COc1ccc(N=C(N)SCc2ccccn2)cc1,i,i,-4.5,i,i,i
CCOc1ccc2nc(N3C(=O)/C(=C/c4ccc(Cl)cc4)NC3=S)sc2c1,i,26,i,i,i,i
O=C(CSc1nnnn1-c1ccccc1)NCc1cccs1,i,i,i,i,i,i
COc1cc(CCC(=O)N2CCN(c3cccc(C)c3C)CC2)cc(OC)c1OC,i,i,i,i,i,i
CCNC(=S)NNC(=O)c1cc(-c2cccc(OC)c2)nc2ccccc12,i,i,i,6,i,i
CCC1Oc2ccccc2N(CC(=O)NCCN2C(C)CCCC2C)C1=O (centres undefined),i,i,i,i,i,7.2
CC1=Nc2ccccc2N=C(NC(=O)c2ccccc2)C1c1ccc(Cl)cc1 (centres undefined),i,i,i,12,i,i
COc1ccc(OC)c(N2C(=O)CCCC2=O)c1,i,i,i,i,i,i

# High-throughput results: PubChem BioAssay, Johns Hopkins Ion Channel Center
